Each structure is given as a SMILES string. Calls of active or inactive are those of the source. No cut-off for these calls is given here.

Data set [1] concerns the target ATP-dependent translocase ABCB1 (Homo sapiens, UniProt P08183). Briefly: Inhibition of MDR1 in human A2780adr cells assessed as calcein AM accumulation at 10 uM by fluorimetry. It is filed as cell-based. The settings on record: a2780 adr. The method in brief:
(§1)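 Calcein AM accumulation in A2780adr (P-gp) or 2008 MRP1 cells. Cells washed in Krebs-HEPES buffer, about 30,000 per well, preincubated 30 min with compound at 10 µM final. Calcein AM then added. Fluorescence (ex 485, em 520 nm) read every 60 s up to 90 min at 37 °C. Expressed as percent of vehicle control; n = 3.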

Data set [2] deals with Multidrug resistance-associated protein 1 (Homo sapiens, UniProt P33527). Briefly: Inhibition of MRP1 overexpressed in human 2008 MRP1 cells assessed as calcein AM accumulation at 10 uM by fluorimetry. It is filed as cell-based. The settings on record: human, 2008, 10 µM. The method in brief:
as §1

The test system of another data set is MDCK-II. Description: Potentiation of SN-38 anticancer activity against MDCK2 cells expressing human BCRP after 72 hrs by MTT assay. It is filed as functional, cell-based. The settings on record: Canis lupus familiaris. Put shortly:
(§2)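 Cells seeded (1250/well MDCK, 10,000/well MCF-7) and left 6 h at 37 °C, 5% CO2. Mitoxantrone or SN-38 dose range added with or without three concentrations of modulator, then 72 h incubation. MTT added for 1 h, cells lysed in DMSO, absorbance read at 544 nm minus 710 nm. EC50 derived; parental cells as controls; three independent experiments.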

The target of data set [3] is T1, Broad substrate specificity ATP-binding cassette transporter ABCG2 (Homo sapiens, UniProt Q9UNQ0).
T1 sequence (Q9UNQ0 whole entry): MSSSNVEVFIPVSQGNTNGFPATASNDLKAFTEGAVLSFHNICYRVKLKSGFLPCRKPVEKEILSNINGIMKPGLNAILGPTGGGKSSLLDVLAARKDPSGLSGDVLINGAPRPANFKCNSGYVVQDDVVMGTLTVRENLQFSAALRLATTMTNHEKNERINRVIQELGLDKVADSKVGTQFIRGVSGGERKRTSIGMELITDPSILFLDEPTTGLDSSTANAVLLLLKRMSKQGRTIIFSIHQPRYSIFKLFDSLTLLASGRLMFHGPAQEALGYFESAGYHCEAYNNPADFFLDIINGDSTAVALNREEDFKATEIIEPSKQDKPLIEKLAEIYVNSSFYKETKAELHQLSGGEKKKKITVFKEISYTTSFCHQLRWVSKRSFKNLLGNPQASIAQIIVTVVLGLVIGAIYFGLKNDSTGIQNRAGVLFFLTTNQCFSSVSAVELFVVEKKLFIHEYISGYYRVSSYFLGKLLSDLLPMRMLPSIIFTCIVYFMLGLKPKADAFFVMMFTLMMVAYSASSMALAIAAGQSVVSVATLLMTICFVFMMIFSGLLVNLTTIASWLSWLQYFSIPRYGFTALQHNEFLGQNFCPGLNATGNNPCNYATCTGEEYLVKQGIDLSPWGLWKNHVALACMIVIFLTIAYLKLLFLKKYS
Briefly: Inhibition of BCRP in human MCF7/MX cells assessed as Hoechst 33342 accumulation preincubated for 30 mins by Fluorometry. The format is cell-based. Put shortly:
(§3)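 Cells washed three times in Krebs-HEPES buffer, about 20,000 per well, preincubated with test compound at varied concentrations for 30 min at 37 °C, 5% CO2. Hoechst 33342 then added (final 1 µM). Fluorescence (ex 355, em 460 nm) read every 60 s up to 120 min at 37 °C. KHB background subtracted, 100–109 min mean plotted, four-parameter logistic fit; ≥3 independent experiments.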

Data set [4] concerns the target T1, Broad substrate specificity ATP-binding cassette transporter ABCG2. Briefly: Inhibition of human BCRP expressed in MDCK2 cells assessed as Hoechst 33342 accumulation preincubated for 30 mins by fluorimetry. The format is cell-based, MDCK-II. The method in brief: as §3
The test system of data set [5] is MCF7/MX. Description: Potentiation of mitoxantrone anticancer activity against human MCF7/MX cells at 1 uM after 72 hrs by MTT assay. The format is functional, cell-based. The method in brief: as §2
In data set [6] the test system is MCF7/MX. Description: Potentiation of mitoxantrone anticancer activity against human MCF7/MX cells at 3 uM after 72 hrs by MTT assay. It is filed as functional, cell-based. The method in brief:
as §2
(Tetrazolium assays rely on reduction of a dye to a coloured formazan, in cell work by metabolically active cells.)

For data set [7], the system named is MCF7/MX. Briefly: Potentiation of mitoxantrone anticancer activity against human MCF7/MX cells at 5 uM after 72 hrs by MTT assay. The format is functional, cell-based. The method in brief: as §2

ATP-dependent translocase ABCB1, sequence (P08183 whole entry): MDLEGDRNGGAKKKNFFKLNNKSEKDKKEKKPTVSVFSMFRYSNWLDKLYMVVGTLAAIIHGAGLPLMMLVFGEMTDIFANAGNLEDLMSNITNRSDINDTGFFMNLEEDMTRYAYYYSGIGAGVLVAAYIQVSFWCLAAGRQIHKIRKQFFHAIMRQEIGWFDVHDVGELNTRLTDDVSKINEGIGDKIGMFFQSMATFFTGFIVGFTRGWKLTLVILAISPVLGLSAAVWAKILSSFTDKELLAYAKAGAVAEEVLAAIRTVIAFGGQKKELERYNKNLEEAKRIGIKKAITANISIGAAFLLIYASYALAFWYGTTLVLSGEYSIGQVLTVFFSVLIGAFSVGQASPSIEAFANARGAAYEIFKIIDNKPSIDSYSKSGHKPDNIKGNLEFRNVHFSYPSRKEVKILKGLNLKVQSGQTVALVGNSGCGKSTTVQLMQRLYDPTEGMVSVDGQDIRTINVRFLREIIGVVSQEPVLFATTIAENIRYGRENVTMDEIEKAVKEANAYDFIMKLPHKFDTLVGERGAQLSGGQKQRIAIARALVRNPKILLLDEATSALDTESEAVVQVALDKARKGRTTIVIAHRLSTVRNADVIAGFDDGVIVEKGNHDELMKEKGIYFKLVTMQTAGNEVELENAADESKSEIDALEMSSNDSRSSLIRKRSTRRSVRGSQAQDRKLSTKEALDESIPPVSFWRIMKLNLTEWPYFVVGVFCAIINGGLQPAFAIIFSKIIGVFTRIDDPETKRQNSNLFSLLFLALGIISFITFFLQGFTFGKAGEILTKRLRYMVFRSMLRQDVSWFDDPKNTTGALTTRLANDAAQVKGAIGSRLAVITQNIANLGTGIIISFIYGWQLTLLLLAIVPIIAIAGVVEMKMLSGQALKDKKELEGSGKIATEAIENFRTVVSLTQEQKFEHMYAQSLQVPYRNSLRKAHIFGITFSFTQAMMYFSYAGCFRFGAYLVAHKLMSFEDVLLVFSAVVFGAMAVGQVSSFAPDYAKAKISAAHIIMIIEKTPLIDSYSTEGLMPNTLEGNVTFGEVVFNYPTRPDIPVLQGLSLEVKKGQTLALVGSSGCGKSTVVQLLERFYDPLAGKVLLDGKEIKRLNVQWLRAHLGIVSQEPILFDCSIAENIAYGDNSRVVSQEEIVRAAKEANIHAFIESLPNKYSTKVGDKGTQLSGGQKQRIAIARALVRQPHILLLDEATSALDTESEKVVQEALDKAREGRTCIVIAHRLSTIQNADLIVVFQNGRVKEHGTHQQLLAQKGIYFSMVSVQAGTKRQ
Multidrug resistance-associated protein 1, sequence (P33527 whole entry): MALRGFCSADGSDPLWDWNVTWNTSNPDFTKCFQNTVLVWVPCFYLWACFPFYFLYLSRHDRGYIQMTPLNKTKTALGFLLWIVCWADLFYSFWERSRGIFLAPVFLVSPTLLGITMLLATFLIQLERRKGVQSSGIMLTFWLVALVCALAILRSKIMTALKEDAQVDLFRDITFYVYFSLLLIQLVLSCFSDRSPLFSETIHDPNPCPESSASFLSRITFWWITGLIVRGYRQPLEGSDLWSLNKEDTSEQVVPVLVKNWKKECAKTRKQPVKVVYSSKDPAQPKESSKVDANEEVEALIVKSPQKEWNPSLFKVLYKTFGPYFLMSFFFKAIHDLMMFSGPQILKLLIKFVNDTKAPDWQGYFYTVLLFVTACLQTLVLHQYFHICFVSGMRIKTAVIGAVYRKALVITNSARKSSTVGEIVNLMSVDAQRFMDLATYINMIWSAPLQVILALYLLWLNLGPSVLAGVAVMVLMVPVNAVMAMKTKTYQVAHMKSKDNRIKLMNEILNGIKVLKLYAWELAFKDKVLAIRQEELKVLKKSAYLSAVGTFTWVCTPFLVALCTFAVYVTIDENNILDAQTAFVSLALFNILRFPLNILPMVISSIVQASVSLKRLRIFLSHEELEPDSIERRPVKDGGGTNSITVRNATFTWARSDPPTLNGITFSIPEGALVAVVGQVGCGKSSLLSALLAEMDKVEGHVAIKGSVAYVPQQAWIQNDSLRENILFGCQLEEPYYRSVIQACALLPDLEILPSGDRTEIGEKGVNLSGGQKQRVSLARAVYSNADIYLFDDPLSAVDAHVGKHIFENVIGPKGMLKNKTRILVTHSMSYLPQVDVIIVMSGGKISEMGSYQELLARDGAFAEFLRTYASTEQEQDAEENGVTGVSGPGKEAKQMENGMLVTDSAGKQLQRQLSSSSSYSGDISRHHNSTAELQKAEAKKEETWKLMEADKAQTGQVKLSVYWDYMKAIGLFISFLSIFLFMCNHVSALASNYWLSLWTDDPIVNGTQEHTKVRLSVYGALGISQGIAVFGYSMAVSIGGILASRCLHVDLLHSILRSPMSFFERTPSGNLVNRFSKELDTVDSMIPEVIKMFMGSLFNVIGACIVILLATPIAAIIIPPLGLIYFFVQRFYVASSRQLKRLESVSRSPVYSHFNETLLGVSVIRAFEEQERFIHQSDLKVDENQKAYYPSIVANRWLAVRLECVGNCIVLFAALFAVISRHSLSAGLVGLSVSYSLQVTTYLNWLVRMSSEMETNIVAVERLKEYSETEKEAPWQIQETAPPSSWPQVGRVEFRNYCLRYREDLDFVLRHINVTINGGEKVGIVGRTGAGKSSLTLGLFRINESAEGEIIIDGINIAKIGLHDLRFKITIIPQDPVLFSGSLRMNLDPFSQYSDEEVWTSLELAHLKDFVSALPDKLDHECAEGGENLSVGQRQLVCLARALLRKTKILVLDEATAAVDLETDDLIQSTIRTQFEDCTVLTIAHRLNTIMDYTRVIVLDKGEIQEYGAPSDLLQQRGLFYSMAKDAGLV

For `COc1ccc(/C=C/C(=O)c2c(O)ccc3ccccc23)cc1OC`, the “inhibition (INH)” value in data set [1] is “Active”; in data set [2] it was “Not Active”. Further, the Activity result with MDCK-II was “Dose-dependent effect”. Besides, the half-inhibitory concentration (IC50) in data set [3] (read-out: IC50) came out at 1840 nM; in data set [4] (read-out: IC50) it was 720 nM.

Consider `COc1cc(O)c(C(=O)/C=C/c2ccc(OC)c(OC)c2)c(OC)c1`, for which the “inhibition (INH)” value in data set [1] is “Active”; in data set [2], “Not Active”. Also, the outcome in the data set with MCF7/MX [5], with MCF7/MX [6] and in the data set with MCF7/MX [7] was Active. Further, the figures for the IC50 in data set [3] (read-out: IC50) and in data set [4] (read-out: IC50) were 750 nM and 530 nM, respectively.

With `COc1ccc(C(=O)/C=C/c2ccc(OC)c(OC)c2)c(O)c1`, the figures for the “inhibition (INH)” value in data set [1] and in data set [2] were “Active” and “Not Active”, respectively. Besides, the IC50 in data set [3] (read-out: IC50) came to 2170 nM; in data set [4] (read-out: IC50), 1060 nM.

Consider `COc1ccc(/C=C/C(=O)c2ccccc2O)cc1`, for which the “inhibition (INH)” value in data set [1] is given as “Active”; in data set [2] it was “Not Active”. Moreover, the IC50 entry in data set [3] (mcf7/mx) and in data set [4] (mdck-ii) was “Not Active” in each case.

As for `COc1cc(O)c(C(=O)/C=C/c2ccccc2Cl)c(OC)c1`, the “inhibition (INH)” value in data set [1] was “Active”; in data set [2], “Not Active”. Also, the results for the IC50 in data set [3] (read-out: IC50) and in data set [4] (read-out: IC50) were 5270 nM and 2820 nM, respectively.

For the molecule `COc1ccc(C(=O)/C=C/c2ccc(OC)c(OC)c2)c(OC)c1`, the figures for the “inhibition (INH)” value in data set [1] and in data set [2] were “Active” and “Not Active”, respectively. Further, the IC50 was 2200 nM in data set [3] (read-out: IC50) and 1030 nM in data set [4] (read-out: IC50).

Consider `O=C(/C=C/c1ccccc1)c1ccc(O)cc1O` [2',4'-DIHYDROXYCHALCONE], for which the “inhibition (INH)” value in data set [1] is given as “Active”; in data set [2], “Not Active”. The IC50 result in data set [3] (mcf7/mx) and in data set [4] (mdck-ii) was “Not Active” throughout.

In the case of `COc1cccc(/C=C/C(=O)c2c(O)ccc3ccccc23)c1`, the “inhibition (INH)” value is on record as “Active” in data set [1] and “Not Active” in data set [2]. The IC50 in data set [3] (read-out: IC50) and in data set [4] (read-out: IC50) was 1930 nM each time.

For the molecule `COc1ccc(/C=C/C(=O)c2ccc(OC)c(OC)c2)cc1`, the “inhibition (INH)” value in data set [1] is on record as “Active”; in data set [2], “Not Active”. Moreover, the IC50 in data set [3] (read-out: IC50) was determined as 2190 nM; in data set [4] (read-out: IC50), 1160 nM.

For orientation: IC50 means the midpoint of a concentration-inhibition curve.

The record behind these values is ChEMBL document CHEMBL1933063, “Investigation of chalcones and benzochalcones as inhibitors of breast cancer resistance protein” (Bioorg Med Chem, 2012).
